Converted amounts (≈) assume the structure as drawn.
Assays:
[1] = tested on: Mycobacterium tuberculosis; experiment: […]; assay type: functional
Method in brief: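 Strains were grown at 37 °C in 7H9 Middlebrook broth with 10% OADC, 0.05% Tween and 0.2% glycerol. Compounds were dissolved in DMSO and serially diluted 2-fold, then bacteria were added. Plates were incubated 6 days at 37 °C, then 24 h more with Alamar Blue. MIC was the lowest concentration (μg/mL) that prevented the colour change. Run in triplicate.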

Vero = experiment: Cytotoxicity against Vero cells after 3 days by Alamar Blue assay; assay type: cell-based; conditions: Chlorocebus sabaeus, 72 h
Method in brief: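 Vero (African green monkey kidney epithelial) cells were grown without CO₂ in L15 with antibiotics and heat-inactivated calf serum. Cells in medium with 2X Alamar Blue were added at 1.3×10^4 cells/well to 2-fold serial drug dilutions. Plates were incubated 3 days at 37 °C, and IC50 was calculated per the manufacturer's directions.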

SMILES | MIC ([1]; H37Rv, 144 h) [µg/mL] | IC50 (Vero) [µg/mL] | MIC ([1]; W210, 144 h) [µg/mL]
CCN(CC)c1cc2[nH]c(C3CCCCC3)nc2cc1NC(=O)c1ccc(OC(F)(F)F)cc1 | > 100 | > 100 | –
O=C(NCc1ccccc1)Nc1cc2nc(C3CCCCC3)[nH]c2cc1N1CCCC1 | 25 (≈ 59.9 µM) | > 100 | –
CCCOCC(=O)Nc1cc2nc(C3CCCCC3)[nH]c2cc1N(CC)CC | 25 (≈ 64.7 µM) | > 100 | –
CCCCOC(=O)Nc1cc2nc(C3CCCCC3)[nH]c2cc1N(CC)CC | – | > 100 | 1.25 (≈ 3.23 µM)
O=C(Nc1cc2nc(C3CCCCC3)[nH]c2cc1N1CCCC1)OCc1ccccc1 | 3.13 (≈ 7.48 µM) | – | –
CCCOCC(=O)Nc1cc2nc(C3CCCCC3)[nH]c2cc1N1CCCC1 | 12.5 (≈ 32.5 µM) | > 100 | –
CCN(CC)c1cc2[nH]c(C3CCCCC3)nc2cc1NC(=O)c1ccc(F)cc1 | > 100 | > 100 | –
CCN(CC)c1cc2[nH]c(C3CCCCC3)nc2cc1NC(=O)c1cccc(Br)c1 | > 100 | > 100 | –
CCCN(CCC)c1cc2[nH]c(C3CCCCC3)nc2cc1NC(=O)c1ccccc1 | > 100 | > 100 | –
Cc1ccc(C(=O)Nc2cc3nc(C4CCCCC4)[nH]c3cc2N2CCCC2)cc1 | 3.13 (≈ 7.78 µM) | > 100 | –
CCCc1ccc(C(=O)Nc2cc3nc(C4CCCCC4)[nH]c3cc2N(CC)CC)cc1 | > 100 | – | –
CCCCOC(=O)Nc1cc2nc(C3CCCCC3)[nH]c2cc1N(CCC)CCC | 6.25 (≈ 15.1 µM) | > 100 | –
CN(C)c1cc2[nH]c(C3CCCCC3)nc2cc1NC(=O)c1ccc(C(C)(C)C)cc1 | 1.56 (≈ 3.73 µM) | > 100 | –
COc1ccc(CC(=O)Nc2cc3nc(C4CCCCC4)[nH]c3cc2N(C)C)cc1 | > 100 | > 100 | –
COCCOC(=O)Nc1cc2nc(C3CCCCC3)[nH]c2cc1N1CCCC1 | 3.13 (≈ 8.1 µM) | > 100 | –
CN(C)c1cc2[nH]c(C3CCCCC3)nc2cc1NC(=O)c1ccc(F)cc1F | 0.31 (≈ 0.778 µM) | > 100 | –
CCCc1ccc(C(=O)Nc2cc3nc(C4CCCCC4)[nH]c3cc2N(C)C)cc1 | 0.63 (≈ 1.56 µM) | > 100 | –
CCN(CC)c1cc2[nH]c(C3CCCCC3)nc2cc1NC(=O)c1ccc(N(C)C)cc1 | 12.5 (≈ 28.8 µM) | – | –
CCCCCC(=O)Nc1cc2nc(C3CCCCC3)[nH]c2cc1N(C)C | 1.25 (≈ 3.51 µM) | > 100 | –
CCOCCOC(=O)Nc1cc2nc(C3CCCCC3)[nH]c2cc1N1CCCC1 | 1.56 (≈ 3.89 µM) | > 100 | –
CCN(CC)c1cc2[nH]c(C3CCCCC3)nc2cc1NC(=O)OCC(F)(F)F | 1.56 (≈ 3.78 µM) | > 100 | –

SMILES | MIC ([1]; H37Rv, 144 h) [µg/mL] | IC50 (Vero) [µg/mL] | MIC ([1]; W210, 144 h) [µg/mL]
COc1ccc(C(=O)Nc2cc3nc(C4CCCCC4)[nH]c3cc2N(C)C)cc1 | 0.31 (≈ 0.79 µM) | > 100 | –
CCCCCC(=O)Nc1cc2nc(C3CCCCC3)[nH]c2cc1N1CCCC1 | 6.25 (≈ 16.3 µM) | > 100 | –
O=C(Nc1cc2nc(C3CCCCC3)[nH]c2cc1N1CCCC1)OCC(F)(F)F | 0.31 (≈ 0.755 µM) | > 100 | –
CCCNC(=O)Nc1cc2nc(C3CCCCC3)[nH]c2cc1N1CCCC1 | 100 (≈ 271 µM) | > 100 | –
CCCCNC(=O)Nc1cc2nc(C3CCCCC3)[nH]c2cc1N(C)C | 6.25 (≈ 17.5 µM) | > 100 | –
C=Cc1cccc(C(=O)Nc2cc3nc(C4CCCCC4)[nH]c3cc2N(CC)CC)c1 | 25 (≈ 60 µM) | > 100 | –
CCCCOC(=O)Nc1cc2nc(C3CCCCC3)[nH]c2cc1N(CC)CCN(CC)CC | 50 (≈ 109 µM) | > 50 | –
CCCCNC(=O)Nc1cc2nc(C3CCCCC3)[nH]c2cc1N(CC)CC | > 100 | > 100 | –
CCN(CC)c1cc2[nH]c(C3CCCCC3)nc2cc1NC(=O)c1ccc(OC)cc1 | 1.56 (≈ 3.71 µM) | – | –
CN(C)c1cc2[nH]c(C3CCCCC3)nc2cc1NC(=O)c1ccc(Br)cc1 | 0.31 (≈ 0.702 µM) | > 100 | –
CCN(CC)c1cc2[nH]c(C3CCCCC3)nc2cc1NC(=O)c1ccc(Br)cc1 | 100 (≈ 213 µM) | > 100 | –
CCN(CC)c1cc2[nH]c(C3CCCCC3)nc2cc1NC(=O)NCc1ccccc1 | > 100 | > 100 | –
Cc1ccc(C(=O)Nc2cc3nc(C4CCCCC4)[nH]c3cc2N(C)C)cc1 | 0.31 (≈ 0.823 µM) | > 100 | –
CN(C)c1cc2[nH]c(C3CCCCC3)nc2cc1NC(=O)c1ccc(OC(F)F)cc1 | 0.31 (≈ 0.723 µM) | > 100 | –
CN(C)c1cc2[nH]c(C3CCCCC3)nc2cc1NC(=O)c1ccco1 | 6.25 (≈ 17.7 µM) | > 100 | –
CCN(CC)c1cc2[nH]c(C3CCCCC3)nc2cc1NC(=O)c1ccc(F)cc1F | > 100 | > 100 | –
CCN(CC)c1cc2[nH]c(C3CCCCC3)nc2cc1NC(=O)c1cnccn1 | 10 (≈ 25.5 µM) | > 100 | –
CCCN(CCC)c1cc2[nH]c(C3CCCCC3)nc2cc1NC(=O)OCc1ccccc1 | > 100 | > 100 | –
CCOCCOC(=O)Nc1cc2nc(C3CCCCC3)[nH]c2cc1N(C)C | 0.31 (≈ 0.828 µM) | > 100 | –
CCOCCOC(=O)Nc1cc2nc(C3CCCCC3)[nH]c2cc1N(CC)CC | 1.56 (≈ 3.88 µM) | > 100 | –
CN(C)c1cc2[nH]c(C3CCCCC3)nc2cc1NC(=O)c1cccs1 | 5 (≈ 13.6 µM) | > 100 | –

SMILES | MIC ([1]; H37Rv, 144 h) [µg/mL] | IC50 (Vero) [µg/mL] | MIC ([1]; W210, 144 h) [µg/mL]
CN(C)c1cc2[nH]c(C3CCCCC3)nc2cc1NC(=O)c1cccc(Br)c1 | 3.13 (≈ 7.09 µM) | > 100 | –
CCCCOC(=O)Nc1cc2nc(C3CCCCC3)[nH]c2cc1N1CCCC1 | 0.39 (≈ 1.01 µM) | – | –
CN(C)c1cc2[nH]c(C3CCCCC3)nc2cc1NC(=O)c1ccc(F)cc1 | 0.63 (≈ 1.66 µM) | > 100 | –
NNC(=O)c1ccncc1 [ISONIAZID] | 0.013 (≈ 0.0948 µM) | – | 0.01 (≈ 0.0729 µM)
O=C(CCc1ccccc1)Nc1cc2nc(C3CCCCC3)[nH]c2cc1N1CCCC1 | 12.5 (≈ 30 µM) | > 100 | –
CCN(CC)c1cc2[nH]c(C3CCCCC3)nc2cc1NC(=O)c1ccc(C)cc1 | 12.5 (≈ 30.9 µM) | > 100 | –
CCCOCC(=O)Nc1cc2nc(C3CCCCC3)[nH]c2cc1N(C)C | 6.25 (≈ 17.4 µM) | < 50 | –
CCCCNC(=O)Nc1cc2nc(C3CCCCC3)[nH]c2cc1N1CCCC1 | 25 (≈ 65.2 µM) | > 100 | –
CCCCOC(=O)Nc1cc2nc(C3CCCCC3)[nH]c2cc1N(CC)CCN(C)C | 100 (≈ 233 µM) | > 100 | –
CCN(CC)c1cc2[nH]c(C3CCCCC3)nc2cc1NC(=O)OCCOCCOC | 12.5 (≈ 28.9 µM) | > 100 | –
CCN(CC)c1cc2[nH]c(C3CCCCC3)nc2cc1NC(=O)c1ccc(OC(F)F)cc1 | > 100 | > 100 | –
O=C(Nc1cc2nc(C3CCCCC3)[nH]c2cc1N1CCCC1)c1ccc(Br)cc1 | 1.56 (≈ 3.34 µM) | > 100 | –
CN(C)c1cc2[nH]c(C3CCCCC3)nc2cc1NC(=O)c1ccccc1 | 1.56 (≈ 4.3 µM) | > 100 | –
CCCNC(=O)Nc1cc2nc(C3CCCCC3)[nH]c2cc1N(CC)CC | > 100 | > 100 | –
CN(C)c1cc2[nH]c(C3CCCCC3)nc2cc1NC(=O)OCc1ccccc1 | 0.16 (≈ 0.408 µM) | > 100 | –
CCCCCC(=O)Nc1cc2nc(C3CCCCC3)[nH]c2cc1N(CC)CC | 12.5 (≈ 32.5 µM) | – | –
CCOc1ccc(C(=O)Nc2cc3nc(C4CCCCC4)[nH]c3cc2N(CC)CC)cc1 | > 100 | > 100 | –
O=C(Nc1cc2nc(C3CCCCC3)[nH]c2cc1N1CCCC1)c1ccccc1 | 6.25 (≈ 16.1 µM) | > 100 | –
CCc1ccc(C(=O)Nc2cc3nc(C4CCCCC4)[nH]c3cc2N(CC)CC)cc1 | 1.56 (≈ 3.73 µM) | > 100 | –
CN(C)c1cc2[nH]c(C3CCCCC3)nc2cc1NC(=O)c1ccc(OC(F)(F)F)cc1 | 0.16 (≈ 0.358 µM) | > 100 | –

— ChEMBL document CHEMBL3124890, “SAR studies on trisubstituted benzimidazoles as inhibitors of Mtb FtsZ for the development of novel antitubercular agents” (J Med Chem, 2013)
